Screening results as filed in PubChem BioAssay.
Most compounds without a hit are left out; they make up all but 2.3% or so of the library.
RAM inhibit – inhibitors of the yeast RAM network, primary screen, dse1pr::URA3 reporter, 5-FOA selection | S. cerevisiae dse1pr::URA3 reporter, 5-FOA growth OD615, 2 d; analog-sensitive cbk1-as2 kinase mutant strain | inhibition, % at 50 µM | actives 1.8% (n = 190,000) | AID 868, 2007;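 active = inhibition above a set limit, 3 SD over mean compound inhibition, cut at about 8.4% in these data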;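 note: 0% = DMSO-only wells with no growth and 100% = 10 µM 1-NA-PP1 full growth; inhibition rescues growth on 5-FOA so higher OD means more RAM inhibition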
ABCB1 inh – ABCB1 efflux pump inhibitors, primary screen, cell-based, multiplex, flow cytometry, ABCG2 counter-screen. inhibition, % at 6.6 µM. ATP-dependent translocase ABCB1 (Homo sapiens), P08183. AID 1326, 2008. actives 0.067% (n = 190,000). CCRF-Adr cells, JC-1 efflux; in the data active = inhibition above about 40%;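 note: 0% = vehicle and 100% = reference inhibitor; higher value means more JC-1 retained so stronger ABCB1 efflux block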
Target sequence (P08183 whole entry, looked up): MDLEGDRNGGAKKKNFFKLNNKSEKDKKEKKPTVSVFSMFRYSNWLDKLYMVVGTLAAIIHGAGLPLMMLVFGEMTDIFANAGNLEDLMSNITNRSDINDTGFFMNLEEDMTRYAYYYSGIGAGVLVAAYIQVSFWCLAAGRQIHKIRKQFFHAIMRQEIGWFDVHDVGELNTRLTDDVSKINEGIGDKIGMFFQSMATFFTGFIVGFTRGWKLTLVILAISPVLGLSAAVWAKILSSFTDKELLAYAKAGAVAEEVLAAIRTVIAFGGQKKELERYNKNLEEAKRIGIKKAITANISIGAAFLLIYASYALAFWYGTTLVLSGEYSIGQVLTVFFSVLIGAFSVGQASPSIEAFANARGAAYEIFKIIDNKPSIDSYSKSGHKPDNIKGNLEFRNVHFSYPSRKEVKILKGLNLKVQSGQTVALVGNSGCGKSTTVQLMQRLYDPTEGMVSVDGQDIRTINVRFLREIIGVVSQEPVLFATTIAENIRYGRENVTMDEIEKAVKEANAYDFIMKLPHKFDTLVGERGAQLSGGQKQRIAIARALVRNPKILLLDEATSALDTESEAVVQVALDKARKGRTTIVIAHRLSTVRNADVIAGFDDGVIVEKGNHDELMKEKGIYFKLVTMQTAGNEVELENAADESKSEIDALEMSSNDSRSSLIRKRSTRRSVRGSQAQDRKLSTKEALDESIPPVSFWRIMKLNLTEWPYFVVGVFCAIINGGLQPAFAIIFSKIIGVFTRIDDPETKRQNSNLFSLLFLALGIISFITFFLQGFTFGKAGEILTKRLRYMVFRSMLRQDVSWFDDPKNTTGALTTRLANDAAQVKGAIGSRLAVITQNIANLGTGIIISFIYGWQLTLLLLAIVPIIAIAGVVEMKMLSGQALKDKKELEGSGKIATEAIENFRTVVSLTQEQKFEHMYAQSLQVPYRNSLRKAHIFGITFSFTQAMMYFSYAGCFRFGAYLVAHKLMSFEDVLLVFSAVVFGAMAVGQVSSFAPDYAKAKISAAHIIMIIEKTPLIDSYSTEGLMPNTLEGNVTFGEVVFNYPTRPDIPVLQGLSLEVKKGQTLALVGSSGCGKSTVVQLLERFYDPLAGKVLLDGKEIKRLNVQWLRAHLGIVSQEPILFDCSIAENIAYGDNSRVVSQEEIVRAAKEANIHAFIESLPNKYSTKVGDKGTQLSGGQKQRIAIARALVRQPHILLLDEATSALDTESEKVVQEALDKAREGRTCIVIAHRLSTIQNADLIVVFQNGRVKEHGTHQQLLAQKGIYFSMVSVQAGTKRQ
ABCG2 inh – ABCG2 efflux pump inhibitors, primary screen, multiplex with ABCB1, IgMXP3 cells, flow cytometry; Broad substrate specificity ATP-binding cassette transporter ABCG2 (Homo sapiens), Q9UNQ0; JC-1 efflux; inhibition, % at 6.6 µM; actives 0.1% (n = 190,000); AID 1325, 2008;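 active = inhibition above 80%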;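 note: 0% = DMSO and 100% = nicardipine control wells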
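Test system: IgMXP3 cells (ABCG2) mixed with DDAO far-red-labelled CCRF-Adr cells (ABCB1). Reagent: JC-1 transporter substrate. Compound dosing: single test compound dose, 6.6 µM final. Times: 10 min compound exposure, 25 °C. Detection: flow cytometry of retained JC-1 fluorescence. Read-out basis: efflux inhibition in percent versus controls. Controls: nicardipine and DMSO wells.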
Arbovirus anti – antivirals against arbovirus infection, primary screen, cell-based, full library, 10K replicate subset; arbovirus infection cell-based antiviral screen; inhibition, % at 10 µM; actives 0.37% (n = 200,000); in the data active = inhibition above about 30%
ABCB1 single pt – ABCB1 efflux pump inhibitors, confirmation, cell-based, single point, ABCG2 counter-screen | shares compounds with ABCG2 inh | actives 7% (n = 270) | CCRF-Adr cells, JC-1 efflux, flow cytometry | inhibition, % at 6.6 µM;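 active = inhibition of pump activity above 50%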;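 note: 0% = DMSO and 100% = nicardipine full pump inhibition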
ABCG2 single pt – ABCG2 efflux pump inhibitors, confirmation, single point, IgMXP3 cells, ABCB1 counter-screen paired; inhibition, % at 6.6 µM; shares compounds with ABCG2 inh; actives 6% (n = 270); AID 1453, 2008; JC-1 efflux, flow cytometry;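 active = inhibition above 50%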;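 note: 0% = DMSO wells and 100% = nicardipine pump inhibitor wells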
IgMXP3 autofluor – compound autofluorescence in ABCG2-expressing IgMXP3 cells, confirmation, artefact control for ABC transporter inhibitor project, cell-based, 488/530 nm, flow cytometry; shares compounds with ABCG2 inh; compound autofluorescence 488/530 nm; active compounds read high; fluorescence at 6.6 µM; actives 30% (n = 270); AID 1480, 2009;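 active = fluorescence in ABCG2-expressing cells above the plate's control-well mean plus 3 SD, cut at about 15 in these data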;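 note: median cell fluorescence with compound minus that of DMSO-treated control cells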
CCRF-Adr fluor – compound autofluorescence in ABCB1-expressing CCRF-Adr cells, confirmation, artefact control for ABC transporter inhibitor project, cell-based, 488/530 nm, flow cytometry | shares compounds with ABCG2 inh | compound autofluorescence 488/530 nm; active compounds read high | fluorescence at 6.6 µM | actives 30% (n = 270) | AID 1483, 2009;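 active = fluorescence beyond the plate control mean plus 3 SD, with a fluorescence-to-maximum score over 2, cut at about 25 in these data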
Starred values were filed as active, the others as inactive; x = no result shown; + = active, no number.

SMILES | RAM inhibit | ABCB1 inh | ABCG2 inh | Arbovirus anti | ABCB1 single pt | ABCG2 single pt | IgMXP3 autofluor | CCRF-Adr fluor
CCN1CCN(C2=CC3=CC(=C(C#N)C#N)CCC3CC2)CC1 (stereo not drawn) | 2 | 70* | 55 | -10 | 23 | 46 | 35* | 93*
Cc1sc2ncnc(NCC3COc4ccccc4O3)c2c1C (stereo not drawn) | -2 | 0 | 82* | 17 | 1 | 28 | -2.1 | -3
COc1ccc(OC)c(/C=N/NC(=O)c2cc[n+](CC(=O)c3ccccc3)cc2)c1 | 0 | 1 | 6 | -8 | x | x | x | x
Cc1cc(C)c(C)c(OC(=O)c2sc(Cl)nc2C)c1 | 0 | 0 | 1 | -15 | x | x | x | x
C=C(C)CNC(=S)Nc1cccc(S(=O)(=O)NC2=NCCC2)c1 | 0 | 0 | 0 | 6 | x | x | x | x
Cc1ccnc(N/C=C(\C#N)c2nc(-c3cccc(Br)c3)cs2)c1 | 6 | 47* | 43 | -9 | 16 | 9 | 42* | 161*
CCN(CC)c1ccc2cc(-c3nc4ccccc4[nH]3)c(=O)oc2c1 | 0 | 39 | 65 | -3 | -129 | -15 | 122* | 296*
CC(=O)Nc1ccc(C(=O)OCC(=O)c2cccc([N+](=O)[O-])c2)cc1 | 2 | 0 | 82* | 0 | 0 | 46 | -1.6 | -4.8
CCOc1ncccc1C(=O)N=C1SCCN1C(=O)c1cccnc1OCC | 2 | 1 | 8 | 5 | x | x | x | x
Cc1ccc(NC(=O)CN2C(=O)S/C(=C\c3cc(C)n(C)c3C)C2=O)cc1 | 1 | 0 | 0 | -10 | x | x | x | x
COc1cc(/C=C2\SC(=S)N(CC(=O)Nc3ccccn3)C2=O)cc(OC)c1OC | 6 | -2 | -13 | -9 | x | x | x | x
Cc1cc(C(C)C)n2c(nc3ccccc32)c1C#N | 3 | 0 | 0 | 1 | x | x | x | x
O=C1NCCc2c1[nH]c1ccc([N+](=O)[O-])cc21 | 1 | 0 | 20 | 2 | x | x | x | x
CCCCCOC(=O)NCC(O)c1ccccc1 (stereo not drawn) | 0 | 4 | 4 | -3 | x | x | x | x
Nn1c(Cc2cccc3ccccc23)nnc1SCc1ccc(Cl)c(Cl)c1 | 2 | 66* | 82* | 5 | 1 | 17 | 0.36 | -1.9
Cc1c(Cl)c([N+](=O)[O-])nn1CCCC(=O)Nc1cc(Oc2ccccc2)cc([N+](=O)[O-])c1 | 5 | 2 | 85* | -10 | 18 | 31 | -0.99 | -1.8
Cc1ccc(C(=O)NC(=S)Nc2cccc(NC(=O)c3ccccc3Cl)c2)cc1[N+](=O)[O-] | 3 | 1 | 4 | -6 | x | x | x | x
N#CC(C#N)=C1C=C2C=C(N3CCOCC3)CCC2CC1 (stereo not drawn) | 0 | 169* | 53 | -7 | 11 | 50* | 7.7 | 25
CCCCn1c(O)c(N=Nc2ccccn2)c2ccccc21 | -1 | 2 | 79 | 2 | 0 | 51* | 1.3 | 15
C(=N\Nc1nc(-c2ccccc2)cs1)/c1ccncc1 | -2 | 0 | 2 | 15 | x | x | x | x
CC(=O)NCCn1c(SCc2cc(F)ccc2F)nc2ccccc2c1=O | 5 | 1 | 3 | 1 | x | x | x | x
Cc1ccc(SCC(=O)N2CCC(C(N)=O)CC2)cc1 | 0 | 1 | 5 | 1 | x | x | x | x
CCCCSc1nnc(-c2ccc(C)cc2)c2ccccc12 | 2 | 3 | 92* | -12 | 25 | 40 | -2.2 | -4.4
O=C(Nc1ccc(Cl)cc1C(F)(F)F)c1ccccc1 | 2 | 43* | 36 | -5 | 1 | 9 | 0.26 | -3.4
N#CC(C(=O)OC1CCCCC1)c1nc2ccccc2nc1N1CCOCC1 (stereo not drawn) | 3 | 1 | 0 | -7 | x | x | x | x
SMILES | RAM inhibit | ABCB1 inh | ABCG2 inh | Arbovirus anti | ABCB1 single pt | ABCG2 single pt | IgMXP3 autofluor | CCRF-Adr fluor
Cc1ccc(Nc2nc(/N=C/N(C)C)n[nH]2)cc1C | 1 | 1 | 3 | 6 | x | x | x | x
Cc1ccc(S(=O)(=O)CCc2nnc(N)s2)cc1C | 1 | 1 | 2 | 9 | x | x | x | x
c1ccc(CN2CCN(c3nc(-c4ccccn4)nc4ccccc34)CC2)cc1 | -1 | 48* | 33 | -12 | 37 | 19 | 2.1 | 13
C=CCN1C(=O)/C(=C\C=C2\N(C)c3ccccc3C2(C)C)SC1=S | 1 | 61* | 189* | -11 | 27 | -35 | 145* | 186*
O=C(Nc1ccccc1)Nc1nc(-c2ccc(F)cc2)cs1 | 3 | 1 | 81* | 3 | -1 | 19 | 1.1 | 22
N#CC(C#N)=C1C=C2C=C(N3CCCCCC3)CCC2CC1 (stereo not drawn) | 3 | 116* | 55 | -13 | 138* | 46 | 46* | 131*
Cn1nnnc1SCC(=O)Nc1cc(S(=O)(=O)N2CCCC2)ccc1Cl | 0 | 1 | 3 | 9 | x | x | x | x
CCOC(=O)c1sc(Nc2nc3cc4c(cc3s2)OCO4)cc1C | 4 | 195* | 175* | -6 | 2 | 16 | -1.6 | -2.2
O=C(CSc1nnc(Cc2cccs2)n1Cc1ccco1)Nc1cccc(Cl)c1 | 3 | 1 | 1 | 2 | x | x | x | x
O=C1CC(=O)N(c2cccc(F)c2)N1 | 3 | -1 | -3 | -30 | x | x | x | x
NS(=O)(=O)c1cccc(NC(=O)COC(=O)Cc2ccc(S(=O)(=O)N3CCCCC3)s2)c1 | 8 | -1 | -3 | 0 | x | x | x | x
O=C1/C(=C/c2ccc(N3CCOCC3)o2)SC(=Nc2ccccc2)N1CCc1c[nH]c2ccccc12 | 4 | 81* | 127* | -40 | 3 | 0 | 77* | 192*
COc1ccccc1CNC(=O)c1cc2sccc2n1C | 1 | 2 | 96* | 14 | 3 | 16 | -0.94 | 0.51
COc1ccnc(Oc2ccc(F)cc2)c1C(=O)N/C=N/OCc1cccc(F)c1 | 2 | 3 | 25 | -6 | x | x | x | x
COc1ccc(S(=O)(=O)N(C)CC(=O)N2CCC(C(N)=O)CC2)cc1Cl | 0 | 0 | 1 | 6 | x | x | x | x
